Data as given in ChEMBL document CHEMBL1134489, “Enantioselective syntheses of dopaminergic (R)- and (S)-benzyltetrahydroisoquinolines” (J Med Chem, 2001).

Tests used:
[1] = target: Sodium-dependent dopamine transporter (Rattus norvegicus, UniProt P23977); experiment: Inhibition of [3H]dopamine uptake in rat striatal synaptosomes; assay type: subcellular, Brain
How it was run: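 Synaptosomes from male Wistar rat striatum (sucrose homogenate, 1000g then 15000g pellet) in oxygenated Krebs-Ringer pH 7.6. Preincubated 5 min with 10 µM pargyline, then 5 min with 2 nM final [3H]dopamine. Stopped by ice-cold dilution and filtration. Retained radioactivity counted by liquid scintillation. IC50 from curves with 4-11 concentrations, 4-6 determinations each.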

D(1A) dopamine receptor = D(1A) dopamine receptor (Rattus norvegicus, UniProt P18901); experiment: Inhibition of [3H]-SCH- 23390 binding to the rat striatal membranes; assay type: cell membranes, Membrane
Chain of D(1A) dopamine receptor (P18901 whole entry): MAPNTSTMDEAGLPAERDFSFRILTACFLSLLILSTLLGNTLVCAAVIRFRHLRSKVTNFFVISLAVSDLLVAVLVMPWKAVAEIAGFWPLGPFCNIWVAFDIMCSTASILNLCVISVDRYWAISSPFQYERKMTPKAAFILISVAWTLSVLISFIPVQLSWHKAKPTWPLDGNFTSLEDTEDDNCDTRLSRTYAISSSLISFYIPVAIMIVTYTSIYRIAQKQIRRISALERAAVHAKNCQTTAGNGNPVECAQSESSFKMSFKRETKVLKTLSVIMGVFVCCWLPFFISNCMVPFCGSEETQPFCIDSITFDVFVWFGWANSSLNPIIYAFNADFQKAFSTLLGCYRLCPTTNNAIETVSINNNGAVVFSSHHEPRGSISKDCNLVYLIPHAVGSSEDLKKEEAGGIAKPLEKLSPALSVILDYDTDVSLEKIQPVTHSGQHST
How it was run: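 Striatal membranes washed twice at 20000g, resuspended in Tris with 5 mM MgSO4, 0.5 mM EDTA, 0.02% ascorbic acid, sonicated. Membranes (100 µg protein) incubated 1 h at 25 °C with 0.25 nM [3H]SCH 23390 and test drug. Nonspecific binding defined with 30 µM SK&F 38393. Filtration, then scintillation counting. IC50 from curves of 4-11 concentrations, 4-6 determinations per concentration.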

D(2) dopamine receptor = D(2) dopamine receptor (Rattus norvegicus, UniProt P61169); experiment: Inhibition of [3H]-Raclopride binding to the rat striatal membranes; assay type: cell membranes, Membrane
Chain of D(2) dopamine receptor (P61169 whole entry): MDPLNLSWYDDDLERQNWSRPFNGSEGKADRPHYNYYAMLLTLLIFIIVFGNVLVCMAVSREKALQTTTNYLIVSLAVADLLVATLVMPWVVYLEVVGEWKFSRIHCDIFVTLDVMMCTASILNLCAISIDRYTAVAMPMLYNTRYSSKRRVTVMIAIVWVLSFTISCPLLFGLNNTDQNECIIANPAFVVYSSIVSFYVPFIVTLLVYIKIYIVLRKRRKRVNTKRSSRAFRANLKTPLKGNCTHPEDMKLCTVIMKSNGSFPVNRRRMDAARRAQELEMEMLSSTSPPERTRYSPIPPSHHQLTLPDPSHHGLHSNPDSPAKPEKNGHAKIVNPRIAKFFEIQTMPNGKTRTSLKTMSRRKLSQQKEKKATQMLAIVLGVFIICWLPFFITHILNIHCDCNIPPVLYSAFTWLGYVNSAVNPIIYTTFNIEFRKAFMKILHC
How it was run: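 Rat striatum homogenized in 50 mM Tris-HCl pH 7.4, washed four times by centrifugation at 20000g, resuspended in Tris with 120 mM NaCl, 5 mM KCl, 1 mM CaCl2, 1 mM MgCl2, 0.1% ascorbic acid. Membranes (200 µg protein) incubated 1 h at 25 °C with 0.5 nM [3H]raclopride plus drug. Nonspecific binding defined with 50 µM apomorphine. Filtration, scintillation counting. IC50 from 4-11 concentrations, 4-6 determinations each.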

Chain of Sodium-dependent dopamine transporter (P23977 whole entry): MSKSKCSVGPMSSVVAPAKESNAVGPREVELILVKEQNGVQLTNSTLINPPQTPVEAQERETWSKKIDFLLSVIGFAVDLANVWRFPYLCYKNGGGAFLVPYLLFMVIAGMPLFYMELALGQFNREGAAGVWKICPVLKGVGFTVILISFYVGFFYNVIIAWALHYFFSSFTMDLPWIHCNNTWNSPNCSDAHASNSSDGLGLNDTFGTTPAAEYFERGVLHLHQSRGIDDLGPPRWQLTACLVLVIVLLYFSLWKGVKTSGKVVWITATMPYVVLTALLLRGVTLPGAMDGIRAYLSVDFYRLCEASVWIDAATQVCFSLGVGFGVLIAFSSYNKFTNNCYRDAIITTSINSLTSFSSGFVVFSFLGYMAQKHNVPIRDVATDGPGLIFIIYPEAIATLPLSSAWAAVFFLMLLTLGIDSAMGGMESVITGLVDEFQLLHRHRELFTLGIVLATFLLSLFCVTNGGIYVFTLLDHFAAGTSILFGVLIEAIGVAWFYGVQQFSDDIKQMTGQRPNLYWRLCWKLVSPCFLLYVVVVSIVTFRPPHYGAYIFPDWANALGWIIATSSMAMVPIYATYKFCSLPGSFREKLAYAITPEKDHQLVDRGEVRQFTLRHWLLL

c1ccc(C[C@H]2NCCc3cc4c(cc32)OCO4)cc1
IC50 [1]: 6.8 µM
IC50 (D(1A) dopamine receptor): > 100 µM
IC50 (D(2) dopamine receptor): 53.1 µM

CCCN1CCc2cc(O)c(O)cc2[C@@H]1Cc1ccccc1
IC50 [1]: 64.8 µM
IC50 (D(1A) dopamine receptor): 16.6 µM
IC50 (D(2) dopamine receptor): 14.7 µM

CCCN1CCc2cc3c(cc2[C@H]1Cc1ccccc1)OCO3
IC50 [1]: 43.6 µM
IC50 (D(1A) dopamine receptor): > 100 µM
IC50 (D(2) dopamine receptor): > 100 µM

CCCN1CCc2cc3c(cc2[C@@H]1Cc1ccccc1)OCO3
IC50 [1]: 20.3 µM
IC50 (D(1A) dopamine receptor): 51.9 µM
IC50 (D(2) dopamine receptor): 21.9 µM

CCCN1CCc2cc(O)c(O)cc2[C@H]1Cc1ccccc1
IC50 [1]: 91.5 µM
IC50 (D(1A) dopamine receptor): > 100 µM
IC50 (D(2) dopamine receptor): 61.2 µM

c1ccc(C[C@@H]2NCCc3cc4c(cc32)OCO4)cc1
IC50 [1]: 3.6 µM
IC50 (D(1A) dopamine receptor): 23.9 µM
IC50 (D(2) dopamine receptor): 4 µM
